WT yeast gro inh: growth inhibition of WT yeast, mitochondrial fusion screen. inhibition, % at 10 µM. 190,000 compounds, 2.1% hits. AID 1362. mitochondrial fusion phenotypic screen, WT strain; in the data active = inhibition above about 58%; tested in S. cerevisiae
CHOP inh: blocks CHOP induction under ER stress | CHO-K1 CHOP-promoter luciferase, tunicamycin-induced, 15-18 h | inhibition, % at 10 µM | 220,000 compounds, 3.8% hits | AID 2732;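 active = compounds that reduced the stress-induced luciferase reporter signal by more than about 70% of percent inhibition, limit read from the data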
TbMetRS inhib: blocks T. brucei methionyl-tRNA synthetase activity; inhibition, % at 11.9 µM; AID 624268; purified T. brucei MetRS, ATP depletion, Kinase-Glo luminescence; 360,000 compounds, 0.4% hits;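 active = inhibition above a per-plate cutoff of the control wells' mean inhibition plus 3 SD, cut at about 5.5% in these data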
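assay system = parasite MetRS enzyme | timing = 15 min preincubation, 2 h reaction, all 25 °C | evaluation = percent inhibition relative to median high and low control wells | medium = HEPES buffer containing pyrophosphatase, BSA, spermine, DTT | compound = single dose, 11.9 µM final nominal, 0.9% final DMSO | detection = Kinase-Glo luminescence, ATP depletion format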
GRIN3A LBD mod: modulators (binders) of human NR3A ligand-binding domain | AID 1259313 | Tm shift relative to glycine control, % at 25 µM | 340,000 compounds, 2.5% hits | NR3A LBD differential scanning fluorimetry, Tm shift; 0% = protein alone, 100% = glycine-bound protein;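 active = melting temperature shift of at least 10% of the positive control shift, at one fixed dose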
EBV gp42 block: EBV gp42 inhibition; Q1HVG2; Fluorescence polarization binding assay, mP read-out; inhibition, % (tested at 21.74 µM); 220,000 compounds, 0.42% hits; AID 1085; in the data active = inhibition above about 50%
Target sequence (Q1HVG2 whole entry, looked up): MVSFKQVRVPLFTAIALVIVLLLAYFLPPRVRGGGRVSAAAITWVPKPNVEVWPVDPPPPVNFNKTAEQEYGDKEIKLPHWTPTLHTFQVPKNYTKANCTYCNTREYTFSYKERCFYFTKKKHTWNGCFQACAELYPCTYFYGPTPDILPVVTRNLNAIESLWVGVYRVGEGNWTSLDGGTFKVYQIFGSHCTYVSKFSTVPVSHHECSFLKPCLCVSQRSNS
MPTP block: inhibitors of mitochondrial permeability transition pore; isolated mouse mitochondria, Ca2+ swelling absorbance, 30 min; inhibition, % at 10 µM; 360,000 compounds, 1.4% hits;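 active = inhibition of 50% or more, scaled per plate between neutral and stimulator controls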
Each line names hits and unclear results; the compound was inactive in the other large screens. A selection: hits, their analogues and other compounds. The true share with any hit is near 6.4%.

CN(C(=O)c1ccc(NC(=O)Cc2cccc(NC(=O)C3CCCN(C(=O)CCc4ccccc4)C3)c2)cc1)C1CCCC1 (stereo not drawn)	GRIN3A LBD mod 22 (no result: WT yeast gro inh, CHOP inh, EBV gp42 block)
CCCOP(=O)(OCCC)c1c([N+](=O)[O-])cc(C(F)(F)F)cc1[N+](=O)[O-]	GRIN3A LBD mod 11
Cc1c(Cl)cccc1NC(=O)Nc1ccc(C(N)=O)cc1	GRIN3A LBD mod 11
Cc1nc(NC(=O)c2csc3ccccc23)sc1C	GRIN3A LBD mod 28.1
O=C(Nc1ccc(Nc2ccccc2)cc1)Nc1ccccc1Cl	GRIN3A LBD mod 18 (no result: WT yeast gro inh)
O=C1CC2(CCCCC2)CC(=O)N1CCc1ccccc1	none (no result: WT yeast gro inh, CHOP inh, EBV gp42 block)
O=C1CSC(c2ccc(F)cc2)N1c1nc2ccccc2s1 (stereo not drawn)	WT yeast gro inh 75
CCC(=O)Nc1ccc2c(c1)C(=O)c1ccccc1C2=O	none
CCOc1ccc2c(c1)C(c1ccc(C)cc1)=NNC(c1ccc(OC)cc1)=N2	none
Cc1cccc2c1N(CCCOc1ccccc1)C(=O)C2=O	none
CCOC(=O)c1cc2c(ccn2C)n1Cc1ccccc1Cl	WT yeast gro inh 68.5
CCCCOC(=O)CCN1C(=O)/C(=C2\SC(=S)N(CCC(=O)OCCCC)C2=O)SC1=S	none
Cc1cc(NC(=O)CN2CCC(C)CC2)no1	none
CCn1nc(C)c(CN2CCC(n3nccc3NC(=O)CCCc3ccccc3)CC2)c1C	none (no result: WT yeast gro inh, CHOP inh, EBV gp42 block)
Cc1ccc(Nc2nc(Nc3ccc(C)cc3)nc(SC3=NCCS3)n2)cc1	CHOP inh 90.4
O=C(O)C1CC=CCC1C(=O)N1CCN(c2nc(-c3ccccc3Cl)c3cc(Br)ccc3n2)CC1 (stereo not drawn)	none (no result: WT yeast gro inh, CHOP inh, EBV gp42 block)
C[C@H]1CN([C@@H](C)CO)C(=O)c2cccc(NC(=O)Nc3ccc(C(F)(F)F)cc3)c2O[C@@H]1CN(C)Cc1ccc(Cl)c(Cl)c1	GRIN3A LBD mod 12.3 (no result: WT yeast gro inh, CHOP inh, EBV gp42 block)
Cc1ccc(S(=O)(=O)CC(=O)NCc2ccccc2)cc1	none (no result: WT yeast gro inh, CHOP inh, EBV gp42 block)
Cc1scc(-c2n[nH]c(=S)n2Cc2ccccc2)c1C	WT yeast gro inh 70.9
O=C(c1ccc(C23CC4CC(CC(C4)C2)C3)o1)N1CCOCC1	CHOP inh 77
Cc1ccc(-n2ncc3c(=O)n(Cc4cccnc4)cnc32)cc1	none
CC(=O)n1cc(N(C(=O)CCl)c2ccccc2)c2ccccc21	CHOP inh 107 (no result: WT yeast gro inh)
S=c1[nH]nc(-c2cc3c(s2)-c2ccccc2CC3)o1	none
Cc1ccc(-c2nnc(Nc3ccccc3)o2)cc1	CHOP inh 84
OCC1CCCCN1C(=S)NCc1ccco1 (stereo not drawn)	none
O=C(CSc1nc(-c2ccccc2)nc2ccc(F)cc12)Nc1cccc(C(=O)O)c1	GRIN3A LBD mod 12 (no result: WT yeast gro inh)
Cc1ccc(C(=O)/C=C\Nc2ccc(C)c(C)c2)cc1	none
CCc1ccc(N(CC(=O)Nc2nc3ccc(C)cc3s2)S(=O)(=O)c2c(C)noc2C)cc1	CHOP inh 82.6
O=[N+]([O-])c1ccc2nc(NS(=O)(=O)c3ccc(Cl)cc3)sc2c1	GRIN3A LBD mod 18 (no result: WT yeast gro inh, CHOP inh, EBV gp42 block)
COc1cccc(/C=C2/SC(=S)N(CC(=O)NNC(=O)c3ccccc3O)C2=O)c1	GRIN3A LBD mod 15 (no result: WT yeast gro inh, CHOP inh, EBV gp42 block)
O=C1[C@H](Cc2ccccc2)NCCCC[C@H](c2ccc(Cl)cc2)N1Cc1ccccc1	GRIN3A LBD mod 10 (no result: WT yeast gro inh, CHOP inh, EBV gp42 block)
Cc1[nH]n(-c2cccc3ccccc23)c(=O)c1C=Nc1ccc2[nH]c(=O)[nH]c2c1	none
COc1ccc2nc(Nc3nc(C)c(C(C)=O)s3)sc2c1	GRIN3A LBD mod 11
CCOC(=O)C1=C(N)Oc2cc(C)[nH]c(=O)c2C1c1ccncc1 (stereo not drawn)	none (no result: GRIN3A LBD mod)
CCCOC(=O)c1ccc(NC(=O)C(=O)NCCN(CC)CC)cc1	none
CCOC(=O)c1ccccc1NC(=O)c1cccc(F)c1	CHOP inh 74.2
O=C1c2ccccc2NC(c2cn[nH]c2-c2ccc(Cl)cc2)N1O (stereo not drawn)	none
O=C1C=C(Nc2ccc(Cl)cc2)CC(c2ccc(Cl)cc2)C1 (stereo not drawn)	WT yeast gro inh 68
O=C(Nc1ccnc(-c2cccnc2)n1)c1cccs1	none
CCOC(=O)c1nnn(-c2nonc2N)c1C	none (no result: WT yeast gro inh)
CN(CC(=O)Nc1ccccc1Br)CC(=O)Nc1ccccc1-c1ccccc1	none (no result: WT yeast gro inh, CHOP inh, EBV gp42 block)
O=C(COc1ccccc1[N+](=O)[O-])N/N=C/C=C/c1ccco1	WT yeast gro inh 71
COc1ccccc1N=c1oc2c(OC)cccc2cc1C(=O)NCc1ccco1	CHOP inh 83
Cc1cc(N(C)N)nc(NC(=O)NS(=O)(=O)c2ccccc2Cl)n1	none (no result: WT yeast gro inh, CHOP inh, GRIN3A LBD mod, EBV gp42 block)
CN(Cc1nc2ccccc2n1C)C(=O)c1cccs1	none
COc1cc2c(cc1OC)C(COc1ccc(F)cc1)NCC2 (stereo not drawn)	GRIN3A LBD mod 271 (no result: WT yeast gro inh, CHOP inh, EBV gp42 block)
COC(=O)c1[nH]c2ccc(C)cc2c1NC(=O)Oc1ccccc1	none
CC1CCc2c(sc3ncn(Cc4ccc(C(=O)O)cc4)c(=O)c23)C1 (stereo not drawn)	none
COc1ccc2cc3c(N)nn(C(=O)c4ccccc4Cl)c3nc2c1	CHOP inh 77 (no result: WT yeast gro inh)
COc1ccc2nc(C)[nH]c(=O)c2c1	none (no result: WT yeast gro inh)
COC(=O)Cc1ccc(NC(=S)N2CCN(c3ccc(F)cc3)CC2)cc1	CHOP inh 72
Cn1c(C2CCCCC2)nc2c1c(=O)[nH]c(=O)n2Cc1ccccc1	CHOP inh 72
CC(/C=N/NC(=O)c1nnn(-c2nonc2N)c1C(C)C)=C\c1ccccc1	GRIN3A LBD mod 27.4 (no result: WT yeast gro inh, CHOP inh, EBV gp42 block)
O=C(CC(=O)Nc1cccc(F)c1)Nc1cccc(F)c1	none (no result: WT yeast gro inh, CHOP inh, EBV gp42 block)
N=C1/C(=C\c2coc3ccc(O)cc3c2=O)C(=O)N=C2SC=CN12	none (no result: WT yeast gro inh)
COc1ccc(Br)cc1CN(C)CC(=O)Nc1ccccc1Cl	WT yeast gro inh 67.1
CCCn1c(O)c(/C=C2\C=NN=C2c2ccccc2)sc1=S	GRIN3A LBD mod 15.8
O=[N+]([O-])c1ccc(/C=N/Nc2nc(N3CCCCCC3)nc(N3CCCCCC3)n2)o1	WT yeast gro inh 63
Cc1cccn2cc(-c3ccc(Cl)cc3)nc12	none
CCCCCCCCCC[N+](C)(C)CC/C=C1/c2ccccc2Sc2ccc(Cl)cc21	GRIN3A LBD mod 22 (no result: WT yeast gro inh, CHOP inh, EBV gp42 block)
COc1ccccc1NC(=S)N(Cc1ccccc1)Cc1cccs1	none

High-throughput results as filed in PubChem BioAssay.
